pEC50, pIC50: −log10 of the molar value.

Data set [1] is described as follows: Selectivity index, ratio of CC50 for mock-infected human MT4 cells to EC50 for HIV1 3B infected in human MT4 cells. The note with it: mock-infected (CC50) and HIV-1 3B infected (EC50). Type of data set: toxicity, cell-based. A digest of the protocol:
(§1)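 Selectivity index is CC₅₀/EC₅₀. Both values come from MTT assays run over 5 days in MT-4 cells, mock-infected or infected with HIV-1 IIIB or HIV-2 ROD at 100–300 CCID₅₀. Median OD of three wells.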

Data set [2] in a line: Selectivity index, ratio of CC50 for mock-infected human MT4 cells to EC50 for HIV2 ROD infected in human MT4 cells. In kind it is toxicity, cell-based. The note with it: read-out: Ratio CC50/EC50. A digest of the protocol:
as §1

For data set [3], the system named is Human immunodeficiency virus 2. Description: Antiviral activity against HIV2 ROD infected in human MT4 cells assessed as inhibition of virus-induced cytopathic effect after 5 days by MTT assay. The note with it: Human immunodeficiency virus 2, ISOLATE ROD, MT4, 120 h. In kind it is functional, organism-based. In short, it runs like this: (§2)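 MT-4 cells, resuspended at 6 × 10⁵ cells/ml, infected with HIV-1 IIIB or HIV-2 ROD at 100–300 CCID₅₀. Test compound stocks were made at 10× final concentration. Read after 5 days as MTT reduction to formazan, absorbance at 540 and 690 nm. Median OD of three wells. EC₅₀ is the concentration giving 50% protection against virus-induced cytopathic effect.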

The nature of data set [4]: Cytotoxicity against mock-infected human MT4 cells after 5 days by MTT assay. In kind it is cell-based. A digest of the protocol: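 Mock-infected MT-4 cells at 6 × 10⁵ cells/ml, with culture medium in place of virus, exposed to compound (stocks at 10× final concentration) for 5 days. Viability read by MTT, absorbance at 540 and 690 nm, median OD of three wells. CC₅₀ is the concentration reducing OD540 of the mock-infected control by 50%.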

The subject of data set [5] is Human immunodeficiency virus 1. Description: Antiviral activity against HIV1 3B infected in human MT4 cells assessed as inhibition of virus-induced cytopathic effect after 5 days by MTT assay. Type of data set: functional, organism-based. The note with it: Human immunodeficiency virus 1, 3B, MT4, 120 h. A digest of the protocol: as §2
Data set [6] has as its target Human immunodeficiency virus type 1 reverse transcriptase (Human immunodeficiency virus 1, UniProt Q72547). Put plainly: Inhibition of wild type HIV1 reverse transcriptase.
The target of data set [7] is Human immunodeficiency virus type 1 reverse transcriptase (Human immunodeficiency virus 1, UniProt Q72547, K103N/Y181C). Put plainly: Inhibition of HIV1 reverse transcriptase K103N/Y181C mutant.

In the case of `O=C(CSc1[se]nnc1-c1ccc(Cl)c(Cl)c1)Nc1ccccc1F`, the selectivity ratio in data set [1] and in data set [2] was < 1 each time. The negative logarithm of the EC50 (pEC50) in data set [3] and in data set [5] was < 4.57 each time. In data set [4], this compound returned a CC50 at 120 h of 26.9 µM.
Regarding `Cc1cccc(NC(=O)CSc2[se]nnc2-c2ccc(Cl)c(Cl)c2)c1C`, the selectivity ratio in data set [1] and in data set [2] was < 1 each time. Moreover, the pEC50 in data set [3] and in data set [5] was < 4.89 in each case. The same compound registered a CC50 at 120 h in data set [4] of 12.8 µM.
Consider `Cc1ccc2sc(NC(=O)CSc3[se]nnc3-c3ccc(Cl)c(Cl)c3)nc2c1`, for which the selectivity ratio in data set [1] and in data set [2] was < 1 throughout. Further, the pEC50 in data set [3] and in data set [5] was < 4.99 each time. In addition, in data set [4], the CC50 at 120 h was 10.2 µM.
In turn, `Cc1cc(C)c(-n2nnnc2SCC(=O)Nc2ccccc2Cl)c(C)c1` gave a pIC50 in data set [6] of 8.30.
Consider `O=C(CSc1[se]nnc1-c1ccc(Cl)c(Cl)c1)Nc1ccccn1`, for which the selectivity ratio in data set [1] and in data set [2] was < 1 throughout. The pEC50 in data set [3] and in data set [5] was < 4.50 in each case. This compound also displayed a CC50 at 120 h in data set [4] of 31.4 µM.
For the compound `Cc1ccc(NC(=O)CSc2nnc(C)n2-c2ccccc2)c(Br)c1`, the pEC50 was 5.89 in data set [7] and 7.00 in data set [6].
Take `Cc1cccc(C)c1NC(=O)CSc1[se]nnc1-c1ccc(Cl)c(Cl)c1`: the selectivity ratio in data set [1] and in data set [2] was < 1 throughout. Also, the pEC50 in data set [3] and in data set [5] was < 5.15 throughout. The same compound registered a CC50 at 120 h in data set [4] of 7 µM.
Take `Cc1ccc(-n2c(C)nnc2SCC(=O)Nc2ccccc2)cc1`: the pEC50 in data set [6] was 5.69.
For `O=C(CSc1[se]nnc1-c1ccc(Cl)c(Cl)c1)Nc1ccc(Cl)cc1`, the selectivity ratio in data set [1] was 3; in data set [2], < 1. The pEC50 in data set [3] was < 4.77; in data set [5], 5.25. This compound gave a CC50 at 120 h in data set [4] of 16.8 µM.
As to `O=C(CSc1[se]nnc1-c1ccc(Cl)c(Cl)c1)Nc1nccs1`, the selectivity ratio in data set [1] and in data set [2] was < 1 each time. The pEC50 in data set [3] and in data set [5] was < 5.06 in each case. Also, the midpoint of cytotoxicity in data set [4], the CC50 at 120 h, lay at 8.68 µM.
In the case of `O=C(CSc1[se]nnc1-c1ccc(Cl)c(Cl)c1)Nc1ccccc1[N+](=O)[O-]`, in data set [2], the selectivity ratio is < 1. In addition, the negative logarithm of the EC50 (pEC50) in data set [3] is < 4.58; in data set [5], ≤ 5.16. This compound came in with a CC50 at 120 h in data set [4] of 26.6 µM.
Take `Cc1ccc(NC(=O)CSc2[se]nnc2-c2ccc(Cl)c(Cl)c2)c(Br)c1`: the selectivity ratio in data set [2] is < 1. The figures for the pEC50 in data set [3] and in data set [5] were < 4.64 and ≤ 5.06, respectively. The CC50 at 120 h in data set [4] came out at 22.9 µM.
As for `Cc1ccccc1NC(=O)CSc1[se]nnc1-c1ccc(Cl)c(Cl)c1`, the selectivity ratio is 4 in data set [1] and < 1 in data set [2]. For the same compound, the pEC50 in data set [3] is < 4.65; in data set [5], 5.25. The same compound registered a CC50 at 120 h in data set [4] of 22.3 µM.
On the same counts, the results for `O=C(CSc1[se]nnc1-c1ccc(Cl)c(Cl)c1)Nc1ccccc1Cl` are < 1, < 1, < 4.63, < 4.63 and 23.4 µM.
On the same counts, the results for `COC(=O)c1ccsc1NC(=O)CSc1[se]nnc1-c1ccc(Cl)c(Cl)c1` are < 1, < 1, < 4.66, < 4.66 and 22 µM.
For the compound `Cc1ccc(NC(=O)CSc2[se]nnc2-c2ccc(Cl)c(Cl)c2)c([N+](=O)[O-])c1`, the selectivity ratio was 5 in data set [1] and < 1 in data set [2]. In addition, the pEC50 in data set [3] was < 4.58; in data set [5], 5.27. The CC50 at 120 h in data set [4] was determined as 26.3 µM.
Taken in the same sequence, the figures for `O=C(CSc1[se]nnc1-c1ccc(Cl)c(Cl)c1)Nc1cccnc1Cl` were < 1, < 1, < 4.61, < 4.61 and 24.8 µM.
On the same counts, the results for `Cc1ccc(NC(=O)CSc2[se]nnc2-c2ccc(Cl)c(Cl)c2)cc1` are 2, < 1, < 4.88, 5.18 and 13.3 µM.
For the compound `CC(=O)c1ccc(NC(=O)CSc2[se]nnc2-c2ccc(Cl)c(Cl)c2)c(Br)c1`, the figures for the selectivity ratio in data set [1] and in data set [2] were 8 and < 1, respectively. Moreover, the pEC50 in data set [3] is < 4.72; in data set [5] it was 5.61. The compound further displayed a CC50 at 120 h in data set [4] of 18.9 µM.
On to `O=C(CSc1[se]nnc1-c1ccc(Cl)c(Cl)c1)Nc1ccccc1`, for which the values for the selectivity ratio in data set [1] and in data set [2] were 63 and < 1, respectively. Moreover, the figures for the pEC50 in data set [3] and in data set [5] were < 4.72 and ≤ 5.22, respectively. This compound also returned a CC50 at 120 h in data set [4] of 19 µM.
On the same counts, the results for `O=C(CSc1[se]nnc1-c1ccc(Cl)c(Cl)c1)Nc1ccccc1Br` are < 1, < 1, < 4.63, < 4.63 and 23.6 µM.

For the origin of these results see ChEMBL document CHEMBL1152518, “1,2,3-Selenadiazole thioacetanilides: synthesis and anti-HIV activity evaluation” (Bioorg Med Chem, 2009).
